PGC1a acetyl up – compounds raising PGC1a acetylation signal, primary screen, PGC1a modulator project, cell-based, U2OS, AlphaScreen, signal-increasing mode; overnight; activation, % at 15.6 µM; 0.21% of 350,000 active; AID 651723, 2012;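 active = every replicate reaching activation of at least 50%, whatever the mean replicate activation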;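 also: hits raise the AlphaScreen acetylation signal above neutral controls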
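System: flag-PGC1a/GCN5 U2OS cells / Input: 7000 cells/well / Compound: single test concentration per compound / Incubation: overnight compound treatment, 37 °C / Technique: AlphaScreen on lysates with anti-acetyl-lysine antibody, acceptor and donor beads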
* hit, by the source's call. This is one part of a sample in which hits are shown more often than they occur.

SMILES	PGC1a acetyl up
CCN(c1ccccc1)S(=O)(=O)c1ccc(OC)c(NC(=O)Cc2ccc(F)cc2)c1	-40
C[C@@H]1CN([C@@H](C)CO)C(=O)c2cc(C#CCN(C)C)cnc2O[C@@H]1CN(C)S(=O)(=O)c1cn(C)cn1	-68
COc1ccc(CCNC(=O)COc2ccc(S(=O)(=O)N3CCCC3)cc2)cc1	-48
C[C@H](NC(=O)C[C@H]1C[C@@H]2c3cc(NC(=O)Nc4ccc(C(F)(F)F)cc4)ccc3O[C@@H]2[C@@H](CO)O1)c1ccccc1	-44
CCCCC(O)(CCCC)C(=O)N/N=C(\C)c1ccc(Cl)cc1	-44
CCOC(=O)C1CN(S(=O)(=O)c2ccc(C)cc2)c2cc(S(=O)(=O)CC)ccc2O1 (stereo not drawn)	54*
O=S(=O)(NCCSc1ccc(Cl)cc1)c1ccc(F)cc1	-40
CC1CCCN(Cc2c(O)ccc3c(=O)c(-c4nc5ccccc5s4)c(N)oc23)C1 (stereo not drawn)	62*
O=C(Nc1ccc(F)cc1F)N1CCCN(c2ccc([N+](=O)[O-])cn2)CC1	94*
COC(=O)C1CCN(Cc2nnc(-c3ccccc3)o2)CC1	-47
Cc1cc(NC(=O)CCS(=O)(=O)c2nc(-c3ccccc3)cc(C(F)(F)F)n2)no1	-90
CC(C)(C)Cc1nnc(NS(=O)(=O)c2ccc(F)cc2)s1	-43
C=CC(=O)NC(C)(C)Cc1ccccc1	-44
N#Cc1cc(Oc2cccc3cccnc23)c(-n2nnc3ccccc32)cc1C#N	139*
COc1cccc2sc(Nc3nc(-c4ccccn4)cs3)nc12	60*
O=C(c1ccc(F)cc1)N1CC(=O)N2[C@H](CO)[C@@H](c3ccc(C#CCC4CCCC4)cc3)[C@@H]2C1	-49
COc1ccc(NC(=O)N[C@@H]2C=C[C@@H](CC(=O)NCc3ccccn3)O[C@@H]2CO)cc1	-48
COc1ccc(CCNC(=O)COC(=O)c2ccco2)cc1OC	108*
COc1cccc(-c2ccc(C3[C@@H]4CN(Cc5ccccn5)C[C@H]3N4)cc2)c1 (stereo partly drawn)	56*
CC(C)(C)c1ccc(C(=O)Nc2ccc(C(=O)NCc3cccnc3)cc2)cc1	101*
O=C1C=CCCN1S(=O)(=O)/C=C/c1ccccc1	-59
CCOc1ccc(N(CC(=O)Nc2ccccc2OC)S(=O)(=O)c2ccccc2)cc1	-88
O=C(COC(=O)c1ccc([N+](=O)[O-])s1)Nc1ccc(F)cc1	106*
CN1CCN(C2=C(Cl)C(=O)N(CCc3ccccc3)C2=O)CC1	-47
Cc1ccc(S(=O)(=O)N2CCN(S(=O)(=O)c3ccc(C)cc3)C2c2ccccc2)cc1	110*
SMILES	PGC1a acetyl up
CC(C)CC(OC(=O)c1cccs1)C(=O)NCc1ccco1 (stereo not drawn)	86*
CCOC(=O)c1ccc(N2C(=O)C=CC2=O)cc1	-46
O=C(N/N=C\c1cccc([N+](=O)[O-])c1O)C1COc2ccccc2O1 (stereo not drawn)	75*
O=C(Nc1ccccc1F)N1CCCCN2[C@H](CO)[C@H](c3ccc(C#Cc4ccccc4)cc3)[C@H]2C1	72*
O=C(CCNNC(=O)c1ccncc1)NCc1ccccc1	-51
O=C(CNC(=O)c1sc2ccccc2c1Cl)NCc1ccccc1	-52
N#Cc1cccc(-c2ccc(C3[C@@H]4CN(Cc5ccccc5F)C[C@H]3N4)cc2)c1 (stereo partly drawn)	-48
CN(C)S(=O)(=O)c1cc(NC(=O)CN2CCc3ccccc32)ccc1Cl	-75
Cc1ccc(S(=O)(=O)N2CCN(C(=O)CSc3nc4ccccc4c(=O)[nH]3)CC2)c(C)c1	-44
COc1ccc(S(=O)(=O)N(C)C[C@@H]2Oc3ncc(-c4ccccc4)cc3C(=O)N([C@H](C)CO)C[C@@H]2C)cc1	-47
O=C1c2ccsc2SCCN1Cc1cccc(Cl)c1	50*
COc1ccc(/C=N/NC(=O)c2cccnc2)cc1CN1CCOCC1	-42
C#CCN1C(=O)C(O)(CC(=O)c2ccc(OC)c(OC)c2)c2ccccc21 (stereo not drawn)	-43
CC1(C)CCC[C@]2(C)[C@H]3Cc4cc(O)ccc4O[C@]3(C)CC[C@@H]12	67*
COc1ccccc1C(=O)Oc1cc(N)n(S(=O)(=O)c2ccc(C)cc2)n1	-42
CCOC(=O)NC(=S)Nc1cccc(NC(=S)NC(=O)OCC)c1	-40
COc1ccc(CC2=CC(=O)c3ccccc3C2=O)cc1	128*
CO[C@H]1CN(C)C(=O)c2ccc(NS(=O)(=O)c3ccccc3)cc2OC[C@H](C)N(C(=O)NC(C)C)C[C@@H]1C	-59
CCN(CC)c1ccc(S(=O)(=O)N2CCOCC2)cc1NC(=O)Cn1nc(C)c([N+](=O)[O-])c1C	-48
O=C(CCN1C(=O)/C(=C/c2ccccc2)SC1=S)NCCCN1CCOCC1	-56
C/C=C(/C)C(=O)O[C@@H]1c2cc(OC)c(OC)c(OC)c2-c2c(cc3c(c2OC)OCO3)C[C@H](C)[C@]1(C)O	167*
